MIC, LC50 and HC50 data for four substances are collected here from ChEMBL document CHEMBL1156720, “Synthesis and antimicrobial activity of dermaseptin S1 analogues” (Bioorg Med Chem, 2008).

“And” between values parts separate entries of the source, which are not always exact repeats. Identical values can stand only once. Bounds are passed on as bounds.

Data set [1] deals with Leishmania major. Kind of data set: Antileishmanial activity against Leishmania major MHOM/IL/67/JERICHO-2 after 24 hrs by dye exclusion method. The data set is classed as functional. Summed up:
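Promastigotes were grown at 25 °C in medium 199 with 20% heat-inactivated FCS, penicillin/streptomycin, L-glutamine, HEPES, adenine, hemin and biotin. They were resuspended at 5 × 10⁵ viable cells/mL and exposed to serial peptide dilutions at 25 °C with agitation. Viability was counted by trypan blue exclusion in a haemocytometer.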

The test system of data set [2] is Escherichia coli. Kind of data set: Antibacterial activity against Escherichia coli HB101 after 24 hrs by microdilution serial twofold assay. The data set is classed as functional. As to conditions: HB101, 24 h. Summed up:
(§1)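 Bacteria grown in static culture at 37 °C in Mueller Hinton broth and diluted to 5 × 10⁵ CFU/mL. Peptides were tested by twofold serial microdilution starting from 100 μg/mL, with peptide-free control wells. The MIC was the lowest concentration with no rise in turbidity after overnight incubation at 37 °C. Values are means of at least two independent experiments run in duplicate.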

Data set [3] has as its system Staphylococcus aureus. Kind of data set: Antibacterial activity against Staphylococcus aureus Cowan 1 NCTC 8530 after 24 hrs by microdilution serial twofold assay. Format: functional. The conditions noted are these: Cowan 1, 24 h. The essentials:
as §1
On the technique in general: Broth dilution looks for growth in wells or tubes with falling amounts of substance.

Data set [4] concerns Leishmania major. Kind of data set: Antileishmanial activity against Leishmania major MHOM/IL/67/JERICHO-2 assessed as protozoal viability after 24 hrs by dye exclusion method. The data set is classed as functional. The essentials:
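Promastigotes grown at 25 °C in supplemented medium 199 containing 20% heat-inactivated FCS, then resuspended at 5 × 10⁵ viable/mL with serially diluted peptides. After 24 h at 25 °C with agitation, viable cells were counted by haemocytometer using trypan blue exclusion. LC₅₀ is the 50% survival reduction versus an untreated culture, fitted by nonlinear regression. Run in triplicate.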

For data set [5], the system named is Escherichia coli. Kind of data set: Antibacterial activity against Escherichia coli HB101 after 3 hrs by microdilution serial twofold assay. The conditions noted are these: HB101, 3 h, read-out: LD50 (the source's name). Format: functional. The essentials:
(§2)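 Mueller Hinton Broth static cultures grown at 37 °C and diluted to 5 × 10⁵ CFU/mL. Peptides were tested by twofold serial microdilution starting from 100 μg/mL in a final volume of 200 μL, with peptide-free controls. After 3 h incubation, cultures were serially 10-fold diluted in PBS and plated on Mueller Hinton Agar. Counts were taken after 24 h at 37 °C. Value is the dose giving 50% bacterial lethality.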

The test system of data set [6] is Staphylococcus aureus. In words: Antibacterial activity against Staphylococcus aureus Cowan 1 NCTC 8530 after 3 hrs by microdilution serial twofold assay. The data set is classed as functional. As to conditions: Cowan 1, 3 h, read-out: LD50 (the source's name). The essentials: as §2
Data set [7] can be described thus: Toxicity assessed as hemolytic activity in human red blood cells after 30 mins. Format: cell-based, Erythrocyte. As to conditions: read-out: HD50. Summed up: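 Serially diluted peptides were incubated with 10⁸ washed human RBC (100 µL) for 30 min at 37 °C with agitation. After centrifugation at 900g for 10 min, haemoglobin in the supernatant was read at 550 nm. Distilled water gave maximal lysis. HC₅₀ is the mean from at least two independent experiments run in triplicate.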

In data set [8] the test system is Pseudomonas aeruginosa. Kind of data set: Antibacterial activity against multi drug-resistant Pseudomonas aeruginosa after 24 hrs by microdilution serial twofold assay. The data set is classed as functional. The essentials:
(§3)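 Mueller Hinton Broth cultures grown statically at 37 °C and diluted to 5 × 10⁵ CFU/mL. Twofold serial microdilution from 100 μg/mL peptide, final volume 200 μL, with peptide-free controls. MIC is the lowest concentration with no turbidity increase after overnight incubation at 37 °C. Means come from at least two independent experiments run in duplicate.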

The test system of data set [9] is Burkholderia cepacia. In words: Antibacterial activity against Burkholderia cepacia 6/06 after 24 hrs by microdilution serial twofold assay. Format: functional. Summed up: as §1
In data set [10] the test system is Staphylococcus aureus. Kind of data set: Antibacterial activity against multi drug-resistant Staphylococcus aureus after 24 hrs by microdilution serial twofold assay. The data set is classed as functional. The essentials: as §3
For data set [11], the system named is Pseudomonas aeruginosa. In words: Antibacterial activity against Pseudomonas aeruginosa ATCC 15442 after 24 hrs by microdilution serial twofold assay. As to conditions: ATCC 15442, 24 h. The data set is classed as functional.
Data set [12] concerns Stenotrophomonas maltophilia. Kind of data set: Antibacterial activity against Stenotrophomonas maltophilia FC after 24 hrs by microdilution serial twofold assay. Format: functional. The essentials: as §1
For data set [13], the system named is Bacillus subtilis. In words: Antibacterial activity against Bacillus subtilis ATCC 9466 after 24 hrs by microdilution serial twofold assay. The data set is classed as functional. The conditions noted are these: ATCC 9466, 24 h.
Data set [14] concerns Staphylococcus aureus. In words: Antibacterial activity against Staphylococcus aureus ATCC 6538P after 24 hrs by microdilution serial twofold assay. Format: functional.
Data set [15] concerns Candida albicans. Kind of data set: Antifungal activity against wild type Candida albicans by broth microdilution method. Format: functional. Summed up: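 Wild-strain yeast was tested in triplicate by broth microdilution following NCCLS recommendations. The MIC was the lowest peptide concentration with no increase in turbidity after overnight incubation at 37 °C.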

For H-ALWKTMLKKLGTMA-NH2, the MIC is 100 µg/mL and 48.8 µM in data set [1]; 48.8 µM in data set [2]; above 48.8 µM in data set [3]. Also, the LC50 was 50 µg/mL and 24.4 µM in [4]; 20500 nM in [5]; 28300 nM in data set [6]. For the same substance, the HC50 at 0.5 h in [7] is above 100 µM.

As to H-ALWKTMLKKLGTMAL-NH2, the MIC in data set [8] was above 47 µM; in data set [1] it was 50 µg/mL and 22.8 µM; in data set [9], 23.7 µM; in data set [10], above 47 µM; in data set [2] it was 2.9 µM; in data set [3] it was 11.5 µM. Besides, the MIC in data set [11] was above 47 µM; in [12], above 45 µM; in data set [13] it was 5.7 µM; in data set [14], 5.7 µM; in [15] it was 23.7 µM. For the same substance, the LC50 is 19 µg/mL and 8.7 µM in [4]; 1400 nM in [5]; 2700 nM in data set [6]. Besides, the HC50 at 0.5 h in data set [7] is above 100 µM.

Consider H-ALWKTMLKKLGTMALHAGK-NH2, for which the MIC in data set [1] was 50 µg/mL and 17.9 µM; in data set [2], 3.6 µM; in data set [3], 35.9 µM. The LC50 is 22 µg/mL and 7.9 µM in data set [4]; below 1800 nM in [5]; 10700 nM in [6]. Besides, the HC50 at 0.5 h in data set [7] is above 100 µM.

H-ALWKTMLKKLGTMALHAGKAALGAAADTI-NH2: the MIC is 25 µg/mL and 6.1 µM in [1]; 2.7 µM in [2]; 2.7 µM in [3]. In addition, the LC50 was 9.6 µg/mL and 2.3 µM in data set [4]; 2200 nM in data set [5]; below 1500 nM in data set [6]. Also, the HC50 at 0.5 h in data set [7] was above 100 µM.

The term MIC denotes the lowest concentration found to suppress growth. High values mean weaker potency, low ones greater potency.
